Measured values as given in ChEMBL document CHEMBL1145955, “Synthesis, anti-HIV activity, and molecular mechanism of drug resistance of L-2',3'-didehydro-2',3'-dideoxy-2'-fluoro-4'-thionucleosides” (J Med Chem, 2003).

How the values were obtained:
[1] = Fold increase was determined from the ratio of EC90 (HIV-1M184V) / EC90 (HIV-1xxBRU); assay type: functional
In short: (§1)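 Molecular clones HIV-1 xxBru (wild type) and HIV-1 M184Vpitt infected PHA-stimulated human PBM cells in bulk for 1 h. Cells were cultured with 10-fold serial compound dilutions, 5 days, 37 °C, 5% CO2. Read-out was supernatant RT activity with ³H-TTP incorporation. EC50 and EC90 were taken from concentration-response curves by the median effect method. Fold increase = EC90(M184V)/EC90(xxBru).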

CCRF-CEM = assay: Evaluated in vitro for their potential toxic effects human CEM cells; assay type: functional, cell-based
In short: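 CEM T-lymphoblastoid cells in log phase, 2.5 × 10³ cells/well, were exposed to 10-fold serial drug dilutions for 4 days at 37 °C, 5% CO₂. Viability was read by MTT (overnight dye, 5 h solubilization, 570 nm). IC50 was determined by the median-effect method.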

[2] = system: Human immunodeficiency virus 1; assay: Antiviral activity was determined against lamivudine-resistant mutant M184V strain; assay type: functional; in short: as §1
[3] = Evaluated in vitro for their potential toxic effects on uninfected PHA-stimulated human PBM cells; assay type: functional, cell-based
In short: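 Uninfected PHA-stimulated PBM cells from healthy seronegative donors (Ficoll-Hypaque) were plated at 5 × 10⁴ cells/well with 10-fold serial drug dilutions for 5 days at 37 °C, 5% CO₂. The MTT readout was taken at 570 nm after overnight dye and 5 h solubilization. IC50 came from median-effect curves.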

[4] = system: Human immunodeficiency virus 1; assay: (§2) In vitro anti-HIV activity was determined in PBM cells infected with HIV-1; assay type: functional, organism-based; conditions: Human immunodeficiency virus 1, PBMC
In short: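 PHA-stimulated (2-3 days) human PBM cells from healthy seronegative donors, infected in bulk for 1 h with HIV-1 LAI (100 TCID50/1 × 10⁷ cells in flasks or 200 TCID50/6 × 10⁵ cells/well). Infected cells went onto 10-fold serial compound dilutions in RPMI-1640 with 16% FBS, DEAE-dextran and IL-2, 5 days at 37 °C. Virion-pelleted supernatant RT activity was measured by poly(rA)·oligo(dT)/³H-TTP incorporation (37 °C, 2 h). EC50/EC90 came from median-effect curves.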

[5] = system: Vero (Chlorocebus sabaeus); assay: Evaluated in vitro for their potential toxic effects against Vero cells
[6] = system: Human immunodeficiency virus 1; assay: Antiviral activity was determined against WT (HIV-1xxBRU); assay type: functional
In short: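 Molecular infectious clone HIV-1 xxBru was used to infect PHA-stimulated human PBM cells in bulk for 1 h (100 TCID50/1 × 10⁷ cells or 200 TCID50/6 × 10⁵ cells/well). Cells were cultured 5 days at 37 °C with 10-fold serial compound dilutions. Readout was supernatant RT activity, with ³H-TTP incorporation on poly(rA)·oligo(dT). EC50 was derived by the median-effect method.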

[7] = as §2; conditions: Homo sapiens, PBMC
Vero = assay: Evaluated in vitro for their potential toxic effects against Vero cells; assay type: functional, cell-based; conditions: Chlorocebus sabaeus
In short: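 Log-phase Vero cells were seeded at 5 × 10³ cells/well in 10-fold serial drug dilutions and incubated 3 days at 37 °C, 5% CO₂. MTT dye was added overnight, then solubilized for 5 h and read at 570 nm. IC50 was taken from median-effect concentration-response curves.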

| SMILES | FI [1] | IC50 (CCRF-CEM) | EC90 [2] | IC50 [3] | EC50 [4] | IC50 [5] | EC90 [6] | EC50 [7] | IC50 (Vero) |
| --- | --- | --- | --- | --- | --- | --- | --- | --- | --- |
| Nc1ccn([C@H]2S[C@@H](CO)C=C2F)c(=O)n1 | > 100 | > 100 µM | > 100 µM | > 100 µM | 0.12 µM | > 100 µM | 1.4 µM | – | – |
| Cc1cn([C@H]2C[C@H](N=[N+]=[N-])[C@@H](CO)O2)c(=O)[nH]c1=O [ZIDOVUDINE] | – | 29 µM | – | > 100 µM | – | – | – | 0.004 µM | 14.3 µM |
| OC[C@H]1C=C(F)[C@@H](n2cnc3c(O)ncnc32)S1 | – | > 100 µM | – | > 100 µM | 15.5 µM | – | – | – | > 100 µM |
| Nc1nc(O)c2ncn([C@H]3S[C@@H](CO)C=C3F)c2n1 | – | 41.5 µM | – | > 100 µM | 43.5 µM | – | – | – | 66.4 µM |
| Nc1ncnc2c1ncn2[C@H]1S[C@@H](CO)C=C1F | – | > 100 µM | – | > 100 µM | 1.7 µM | – | – | – | > 100 µM |
| Nc1nc(=O)n([C@H]2S[C@@H](CO)C=C2F)cc1F | – | > 100 µM | – | > 100 µM | 0.15 µM | – | – | – | > 100 µM |
| O=c1ccn([C@H]2S[C@@H](CO)C=C2F)c(=O)[nH]1 | – | > 100 µM | – | > 100 µM | > 100 µM | – | – | – | > 100 µM |
| Cc1cn([C@H]2S[C@@H](CO)C=C2F)c(=O)[nH]c1=O | – | > 100 µM | – | > 100 µM | > 100 µM | – | – | – | > 100 µM |
